What was measured:
[1] = target: T1, ATP-dependent translocase ABCB1 (Homo sapiens, UniProt P08183); assay: Inhibition of P-glycoprotein-mediated daunorubicin efflux in K562/R7 human leukemic cells overexpressing P-glycoprotein assessed as intracellular accumulation of daunorubicin at 10 uM after 1 hr by flow cytometry relative to progesterone; assay type: cell-based; set-up: scale not given: the % may be the effect or the level left
Procedure, shortened: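 Pgp-overexpressing resistant K562/R7 human leukemic cells; intracellular daunorubicin (1 μM) accumulation measured with compound at 10 μM. Accumulation with progesterone (10 μM) was set as 100%, and compound values were expressed as percent of that, with standard deviation.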

K562 = assay: Cytotoxicity against human K562 cells expressing very low P-glycoprotein at 10 uM after 24 hrs relative to control
[2] = target: T1, ATP-dependent translocase ABCB1; assay: Inhibition of P-glycoprotein-mediated daunorubicin efflux in K562/R7 human leukemic cells overexpressing P-glycoprotein assessed as intracellular accumulation of daunorubicin at 10 uM after 1 hr by flow cytometry; assay type: cell-based; set-up: scale not given: the % may be the effect or the level left
Procedure, shortened: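 K562/R7 human leukemic cells overexpressing Pgp; intracellular daunorubicin (1 μM) accumulation measured with test compounds at 10 μM. Progesterone (10 μM) served as positive control; accumulation with progesterone set as 100%, values expressed as percent of progesterone accumulation; standard deviation reported.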

T1 sequence (P08183 whole entry): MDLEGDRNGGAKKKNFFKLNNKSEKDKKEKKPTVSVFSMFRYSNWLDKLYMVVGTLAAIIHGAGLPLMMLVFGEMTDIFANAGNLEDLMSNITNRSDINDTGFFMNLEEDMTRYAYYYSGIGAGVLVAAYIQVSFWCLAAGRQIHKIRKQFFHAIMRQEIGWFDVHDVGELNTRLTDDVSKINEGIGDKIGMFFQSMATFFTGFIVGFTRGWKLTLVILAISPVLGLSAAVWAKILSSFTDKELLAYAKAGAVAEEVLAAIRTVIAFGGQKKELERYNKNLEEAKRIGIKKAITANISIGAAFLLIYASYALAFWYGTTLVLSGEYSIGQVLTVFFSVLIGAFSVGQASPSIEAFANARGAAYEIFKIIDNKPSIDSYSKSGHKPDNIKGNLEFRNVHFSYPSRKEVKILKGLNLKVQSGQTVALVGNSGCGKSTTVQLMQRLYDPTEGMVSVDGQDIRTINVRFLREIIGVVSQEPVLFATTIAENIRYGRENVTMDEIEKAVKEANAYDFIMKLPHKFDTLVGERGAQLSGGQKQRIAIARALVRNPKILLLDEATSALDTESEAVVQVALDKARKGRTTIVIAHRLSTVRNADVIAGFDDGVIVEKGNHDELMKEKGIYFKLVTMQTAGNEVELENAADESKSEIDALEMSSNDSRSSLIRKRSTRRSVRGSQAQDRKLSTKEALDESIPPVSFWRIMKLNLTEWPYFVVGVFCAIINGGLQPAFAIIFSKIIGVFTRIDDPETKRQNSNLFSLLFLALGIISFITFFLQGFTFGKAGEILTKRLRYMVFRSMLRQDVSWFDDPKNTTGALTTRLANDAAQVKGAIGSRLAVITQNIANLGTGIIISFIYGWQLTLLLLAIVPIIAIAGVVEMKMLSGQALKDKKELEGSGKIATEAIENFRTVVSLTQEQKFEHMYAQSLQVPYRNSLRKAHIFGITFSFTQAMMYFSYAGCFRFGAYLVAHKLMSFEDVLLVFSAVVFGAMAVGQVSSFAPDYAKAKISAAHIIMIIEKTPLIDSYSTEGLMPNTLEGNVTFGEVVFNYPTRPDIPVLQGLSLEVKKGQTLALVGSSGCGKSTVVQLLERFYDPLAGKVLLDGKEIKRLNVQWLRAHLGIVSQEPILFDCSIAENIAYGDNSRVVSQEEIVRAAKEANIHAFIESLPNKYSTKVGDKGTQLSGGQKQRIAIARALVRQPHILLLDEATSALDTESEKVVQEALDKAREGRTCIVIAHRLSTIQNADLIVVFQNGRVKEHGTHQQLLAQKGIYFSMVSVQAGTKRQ

SMILES | Activity [1] [%] | Activity (K562) [%] | Activity [2] [%]
C[C@]12CC[C@H]3[C@@H](CCC4=CC(=O)CC[C@@]43C)[C@@H]1CC[C@@H]2C(=O)NCCCCCCn1cnc2c(N)ncnc21 | 110.9 | 80 | –
C[C@]12CC[C@H]3[C@@H](CCC4=CC(=O)CC[C@@]43C)[C@@H]1CC[C@@H]2C(=O)NC[C@H]1CC[C@H](Cn2cnc3c(N)ncnc32)CC1 | 98.9 | 80 | –
C[C@]12CC[C@H]3[C@@H](CCC4=CC(=O)CC[C@@]43C)[C@@H]1CC[C@@H]2C(=O)NCc1ccc(Cn2cnc3c(N)ncnc32)cc1 | 98.1 | 80 | –
CC(=O)[C@H]1CC[C@H]2[C@@H]3CCC4=CC(=O)CC[C@]4(C)[C@H]3CC[C@]12C [PROGESTERONE] | – | – | 25

Now from value to molecule, other results behind:

Activity [1] [%] | SMILES | Activity (K562) [%] | Activity [2] [%]
72.2 | C[C@]12CC[C@H]3[C@@H](CCC4=CC(=O)CC[C@@]43C)[C@@H]1CC[C@@H]2C(=O)NC/C=C/Cn1cnc2c(N)ncnc21 | 80 | –
86.2 | C[C@]12CC[C@H]3[C@@H](CCC4=CC(=O)CC[C@@]43C)[C@@H]1CC[C@@H]2C(=O)NC/C=C\Cn1cnc2c(N)ncnc21 | 80 | –
78 | C[C@]12CC[C@H]3[C@@H](CCC4=CC(=O)CC[C@@]43C)[C@@H]1CC[C@@H]2C(=O)NCCCCn1cnc2c(N)ncnc21 | 80 | –
61.2 | C[C@]12CC[C@H]3[C@@H](CCC4=CC(=O)CC[C@@]43C)[C@@H]1CC[C@@H]2C(=O)NCC#CCn1cnc2c(N)ncnc21 | 80 | –

From ChEMBL document CHEMBL1157787, “Design, synthesis and evaluation of progesterone-adenine hybrids as bivalent inhibitors of P-glycoprotein-mediated multidrug efflux” (Bioorg Med Chem Lett, 2010)
